Active and inactive are the calls of the source. No cut-off for these calls is given here.
What was measured:
HEp-2 [1] = assay: Cytotoxicity against human HEp-2 cells assessed as reduction in MTS absorbance at 100 uM by MTS assay; assay type: cell-based; set-up: scale not given: the % may be the effect or the level left; details: hep-2, 100 µM
In short: (§1)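 HEp-2 cells were seeded at 5000/well and treated 24 h later with compound (two doses) alongside 1% DMSO and media controls, in triplicate. After 24 h treatment, medium was replaced with fresh supplemented DMEM. MTS/PMS was added for 4 h and absorbance read at 490 nm. Results are expressed as % MTS reduction relative to 1% DMSO-treated cells.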

Chlamydia trachomatis [2] = assay: Antibacterial activity against Chlamydia trachomatis D (D/UW-3/Cx; CtD) infected in HEp-2 cells assessed as log reduction in infectivity unit at 25 uM measured after 44 hrs; assay type: functional
In short: (§2)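 C. trachomatis D was grown in HEp-2 cells and C. pecorum G in McCoy B cells, in high-glucose DMEM with 10% heat-inactivated FCS, 4 mM alanyl-glutamine, streptomycin and gentamicin. Cells were seeded at 20,000/well 24 h before infection, at MOI 12 (CtD) or MOI 4 (CpG). Infection was synchronised by centrifugation at 500×g, 28 °C, 30 min. Dose series added 16 h PI, with 1% DMSO and media controls. Read-out was IFU/mL; n=3.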

HEp-2 [3] = assay: Cytotoxicity against human HEp-2 cells assessed as reduction in MTS absorbance at 25 uM by MTS assay; assay type: cell-based; details: hep-2, 25 µM; in short: as §1
Chlamydia pecorum [4] = assay: Antibacterial activity against Chlamydia pecorum G (MC/MarsBar;CpG) infected in McCoy B cells assessed as log reduction in infectivity unit at 25 uM measured after 44 hrs; assay type: functional, organism-based; details: VR629 G (MC/MarsBar;CpG); in short: as §2
HEp-2 [5] = assay: Cytotoxicity against human HEp-2 cells assessed as decrease in cell integrity at 25 uM by LDH assay; assay type: cell-based; set-up: scale not given: the % may be the effect or the level left; details: hep-2, 25 µM
In short: (§3)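 HEp-2 cells were seeded at 5000/well and treated 24 h later at two doses, with 1% DMSO and media-only controls, in triplicate, for 8 h. Maximum-release wells were lysed with 0.8% Triton X-100 45 min before supernatant collection. Supernatant was incubated with CytoTox reagent for 30 min, then stop solution, and read at A490. Extracellular LDH is given as % of maximum release.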

Chlamydia pecorum [6] = assay: Antibacterial activity against Chlamydia pecorum G (MC/MarsBar;CpG) infected in McCoy B cells assessed as reduction in bacterial titer at 50 to 100 uM measured after 44 hrs; assay type: functional, organism-based; details: VR629 G (MC/MarsBar;CpG), dose 50-100 µM; in short: as §2
Chlamydia trachomatis [7] = assay: Antibacterial activity against Chlamydia trachomatis D (D/UW-3/Cx; CtD) infected in HEp-2 cells assessed as reduction in bacterial titer at 50 to 100 uM measured after 44 hrs; assay type: functional, organism-based; details: dose 50-100 µM; in short: as §2
[8] = target: T1, Probable periplasmic serine endoprotease DegP-like (Chlamydia trachomatis, UniProt P18584); assay: Inhibition of recombinant ctHtrA serine protease using MeOCoum-ENLHLPLPI1F-D as substrate pretreated for 10 min followed by substrate addition and measured after 30 minutes
T1 sequence (P18584 whole entry): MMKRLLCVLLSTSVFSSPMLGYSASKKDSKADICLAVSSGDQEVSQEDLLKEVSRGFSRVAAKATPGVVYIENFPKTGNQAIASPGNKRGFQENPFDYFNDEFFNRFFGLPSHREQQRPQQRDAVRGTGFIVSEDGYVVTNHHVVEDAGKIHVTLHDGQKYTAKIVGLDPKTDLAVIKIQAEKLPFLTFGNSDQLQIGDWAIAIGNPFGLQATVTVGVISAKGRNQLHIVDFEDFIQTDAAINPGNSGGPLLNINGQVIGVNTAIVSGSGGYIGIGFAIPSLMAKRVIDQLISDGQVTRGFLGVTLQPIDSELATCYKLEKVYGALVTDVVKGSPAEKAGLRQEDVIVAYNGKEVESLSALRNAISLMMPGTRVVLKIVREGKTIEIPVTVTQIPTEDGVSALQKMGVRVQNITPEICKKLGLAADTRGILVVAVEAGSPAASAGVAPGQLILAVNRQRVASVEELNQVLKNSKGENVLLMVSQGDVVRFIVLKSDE
In short: (§4)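 Recombinant CtHtrA was tested against a six-dose inhibitor series in 50 mM Tris, 20 mM MgCl₂, pH 7.0. Plates were shaken before each of multiple reads per well. Each dose was run in triplicate, with a JO146 dose series (n=3) and DMSO controls (n=6). Relative inhibition is IC50(JO146)/IC50(compound), because IC50 varied between batches.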

HEp-2 [9] = assay: Cytotoxicity against human HEp-2 cells assessed as decrease in cell integrity at 100 uM by LDH assay; assay type: cell-based; set-up: scale not given: the % may be the effect or the level left; details: hep-2, 100 µM; in short: as §3
Neutrophil elastase = target: T2, Neutrophil elastase (Homo sapiens, UniProt P08246); assay: Inhibition of human neutrophil elastase using methoxysuccinyl-Ala-Ala-Pro-Val-pNA as substrate incubated for 15 min
T2 sequence (P08246 whole entry): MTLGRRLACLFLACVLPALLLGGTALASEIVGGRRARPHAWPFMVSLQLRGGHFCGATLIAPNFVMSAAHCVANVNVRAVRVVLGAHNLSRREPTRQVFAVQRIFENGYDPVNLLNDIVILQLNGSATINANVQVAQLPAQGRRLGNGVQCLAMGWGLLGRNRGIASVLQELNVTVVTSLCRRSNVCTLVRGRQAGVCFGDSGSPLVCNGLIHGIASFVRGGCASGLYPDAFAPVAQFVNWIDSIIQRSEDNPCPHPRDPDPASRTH

Pseudomonas aeruginosa = assay: Antibacterial activity against Pseudomonas aeruginosa assessed as growth inhibition at 50 uM; assay type: functional, organism-based
In short: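 P. aeruginosa PAO1 was grown overnight in fluorescent broth (pH 7.0) at 37 °C with shaking, diluted 1/1000 with added MgSO₄, and given compound at 50 or 100 µM final. DMSO controls were 0.5% or 1%. OD600 and fluorescence (ex 405/em 460 nm) were read every 15 min for 24 or 48 h. Pyoverdine was quantified as area under the curve.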

Escherichia coli = assay: Antibacterial activity against Escherichia coli assessed as growth inhibition at 50 uM; assay type: functional, organism-based
In short: (§5)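 Broth microdilution MIC in cation-adjusted Mueller Hinton broth. Compound was 2-fold serially diluted from 32 µg/mL (approx. 50 µM) to 0.015 µg/mL. The inoculum was about 5×10⁵ CFU/mL from overnight cultures. Plates were incubated at 37 °C with shaking for 24 h. MIC was the lowest concentration without growth; technical triplicate.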

Staphylococcus aureus = assay: Antibacterial activity against Staphylococcus aureus assessed as growth inhibition at 50 uM; assay type: functional, organism-based; in short: as §5
[10] = target: T3, Probable periplasmic serine endoprotease DegP-like (Chlamydia trachomatis) (UniProt P18584); assay: Ratio of JO146 IC50 to test compound IC50 for inhibition of recombinant ctHtrA serine protease using Me0Coum-ENLHLPLPI1F-D as substrate pretreated for 10 minutes followed by substrate addition and measured after 30 minutes; in short: as §4
T3 sequence (whole entry): T1 sequence (P18584 whole entry)

SMILES | Activity (HEp-2 [1]) | Activity (Chlamydia trachomatis [2]) | Activity (HEp-2 [3]) | Activity (Chlamydia pecorum [4]) | Activity (HEp-2 [5]) | Activity (Chlamydia pecorum [6]) | Activity (Chlamydia trachomatis [7]) | IC50 [8] | Activity (HEp-2 [9]) | IC50 (Neutrophil elastase) | Activity (Pseudomonas aeruginosa) | Activity (Escherichia coli) | Activity (Staphylococcus aureus) | Ratio IC50 [10]
CCC(C)C(NC(=O)[C@@H]1CCCN1C(=O)[C@@H](NC(=O)C(C)(C)C)C(C)(C)C)P(=O)(Oc1ccccc1)Oc1ccccc1 (some centres not stated) | Toxic | Active | Non-Toxic | Active | <= 3.4% |  |  |  |  |  |  |  |  | 
CCC(C)C(NC(=O)[C@@H]1CCCN1C(=O)[C@@H](NC(=O)OCc1ccccc1)C(C)(C)C)P(=O)(Oc1ccccc1)Oc1ccccc1 (some centres not stated) | Toxic |  | Non-Toxic |  | <= 3.4% | Active | Active | 24.9 µM |  |  |  |  |  | 
CC(C)C(NC(=O)[C@@H]1CCCN1C(=O)[C@@H](NC(=O)OCc1ccccc1)C(C)(C)C)P(=O)(Oc1ccccc1)Oc1ccccc1 (some centres not stated) | Toxic |  | Non-Toxic |  | <= 3.4% |  |  |  |  |  |  |  |  | 
CC(C)C(NC(=O)C(C)n1cccc(NC(=O)OC(C)(C)C)c1=O)P(=O)(Oc1ccccc1)Oc1ccccc1 (configuration not stated) | <= 25% | Active |  | Active |  | Active | Active |  |  |  |  |  |  | 
CCC(C)C(NC(=O)[C@@H]1CCCN1C(=O)[C@@H](NC(=O)NC(C)(C)C)C(C)(C)C)P(=O)(Oc1ccccc1)Oc1ccccc1 (some centres not stated) | Toxic |  | Non-Toxic |  | <= 3.4% |  |  |  |  |  |  |  |  | 
CCC(C)C(NC(=O)C(C)n1cccc(NC(=O)OC(C)(C)C)c1=O)P(=O)(Oc1ccccc1)Oc1ccccc1 (configuration not stated) | <= 25% | Active |  | Active |  |  |  | 128 µM | < 10% |  |  |  |  | 
CC(C)C(NC(=O)[C@@H]1CCCN1C(=O)[C@@H](NC(=O)OC(C)(C)C)C(C)(C)C)P(=O)(Oc1ccccc1)Oc1ccccc1 (some centres not stated) |  |  |  |  | <= 3.4% |  |  | 9.3 µM |  | 3.02 µM | inactive | inactive | inactive | 1.34
CC(C)C(NC(=O)[C@@H]1CCCN1C(=O)[C@@H](NC(=O)OC(C)(C)C)C(C)C)P(=O)(Oc1ccccc1)Oc1ccccc1 (some centres not stated) | <= 25% | Active |  | Active | <= 3.4% |  |  | 12.5 µM |  | 1.15 µM | inactive | inactive | inactive | 1
CC(C)C(NC(=O)C(C)n1cccc(NC(=O)Oc2ccccc2)c1=O)P(=O)(Oc1ccccc1)Oc1ccccc1 (configuration not stated) | <= 25% | Active |  | Active |  | Active | Active | 41.8 µM |  |  |  |  |  | 
CC(C)C(NC(=O)Cn1cccc(NC(=O)Oc2ccccc2)c1=O)P(=O)(Oc1ccccc1)Oc1ccccc1 (configuration not stated) | <= 25% | Active |  | Active |  | Active | Active |  |  |  |  |  |  | 
CCC(C)C(NC(=O)[C@@H]1CCCN1C(=O)[C@@H](NC(=O)OC(C)(C)C)C(C)(C)C)P(=O)(Oc1ccccc1)Oc1ccccc1 (some centres not stated) |  |  |  |  | <= 3.4% |  |  | 10.3 µM |  | 13.5 µM | inactive | inactive | inactive | 1.22
CCC(C)C(NC(=O)Cn1cccc(NC(=O)Oc2ccccc2)c1=O)P(=O)(Oc1ccccc1)Oc1ccccc1 (configuration not stated) | <= 25% | Active |  | Active |  |  |  |  |  |  |  |  |  | 
CCC(C)C(NC(=O)C(C)n1cccc(NC(=O)Oc2ccccc2)c1=O)P(=O)(Oc1ccccc1)Oc1ccccc1 (configuration not stated) | <= 25% | Active |  | Active |  |  |  | 19.8 µM |  |  |  |  |  | 
CC(C)C(NC(=O)[C@@H]1CCCN1C(=O)[C@@H](NC(=O)NC(C)(C)C)C(C)(C)C)P(=O)(Oc1ccccc1)Oc1ccccc1 (some centres not stated) | Toxic |  | Non-Toxic |  | <= 3.4% |  |  |  |  |  |  |  |  | 

Reference: ChEMBL document CHEMBL4840314, “Optimization of peptide-based inhibitors targeting the HtrA serine protease in Chlamydia: Design, synthesis and biological evaluation of pyridone-based and N-Capping group-modified analogues” (Eur J Med Chem, 2021)
